For orientation: EC50 means the concentration needed to bring the measured effect to its halfway point.

Active and inactive are the calls of the source.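 The calls were made as follows: active = potency EC50 below 10 µM in the dose response test; inactive = the rest.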

Consider 21 compounds from PubChem BioAssay AID2340 (Sanford-Burnham Center for Chemical Genomics, 2010).

G-protein coupled receptor 35 (Homo sapiens), sequence (Q9HC97 whole entry, looked up): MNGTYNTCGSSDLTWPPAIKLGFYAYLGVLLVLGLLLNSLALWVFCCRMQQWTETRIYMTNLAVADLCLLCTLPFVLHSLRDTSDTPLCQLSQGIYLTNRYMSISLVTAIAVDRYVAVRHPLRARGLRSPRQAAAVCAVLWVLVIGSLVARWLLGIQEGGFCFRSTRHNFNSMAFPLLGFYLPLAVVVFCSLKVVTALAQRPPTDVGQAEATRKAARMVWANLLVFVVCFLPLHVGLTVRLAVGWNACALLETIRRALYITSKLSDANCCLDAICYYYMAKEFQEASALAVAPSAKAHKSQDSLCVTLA

The assay deals with G-protein coupled receptor 35 (Homo sapiens) (UniProt Q9HC97). Put plainly: GPR35 agonist activity of analogs, SAR follow-up, selectivity assay, imaging, U2OS, beta-arrestin-GFP, powder samples (AID 2340). As to conditions: U2OS GPR35 beta-arrestin-GFP translocation imaging. A digest of the protocol: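 material = human U2OS cells stably co-expressing GPR35 and beta-arrestin-GFP | incubation = 45 min at 37 °C | read-out basis = Arrestin-GFP spot versus cytoplasm intensity ratio, non-linear sigmoidal curve fit | buffer or medium = serum-starved cells | technique = imaging of fixed, DAPI-stained arrestin-GFP cells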
In the case of `O=C(CSc1nc2ccccc2s1)N1c2ccccc2Sc2ccc(C(F)(F)F)cc21`, the EC50 is > 32 µM (inactive). Regarding `CCCN(CCC)Cc1c(C(=O)NN=C/C(C)=C\c2ccccc2)nnn1-c1nonc1N`, the EC50 is > 32 µM (inactive). For `Cc1occc1C(=O)Nc1ccc(OCc2ccccc2)cc1`, the EC50 is > 32 µM (inactive).

For `CC(C)Oc1ccc(S(=O)(=O)N2CCOCC2)cc1NC(=O)c1ccc(N2CCCC2=O)cc1`, the EC50 was > 32 µM (inactive). As to `CCCN(CCC)Cc1c(C(=O)NN=C/C(C)=C\c2ccco2)nnn1-c1nonc1N`, the EC50 was > 32 µM (inactive).

Consider `CC(C)NS(=O)(=O)c1ccc(NC(=S)NC(=O)c2ccc(-c3ccccc3)cc2)cc1`, for which the EC50 was > 32 µM (inactive).

Regarding `CC(C)=CC(=O)Nc1ccc(OCc2ccccc2)cc1`, the EC50 was > 32 µM (inactive).

As for `COc1ccccc1/C=C/C(=O)NC(=S)Nc1ccc(S(=O)(=O)N(C)c2ccccc2)cc1`, the EC50 is > 32 µM (inactive). On to `C/C(C=NNC(=O)c1nnn(-c2nonc2N)c1CN1CCC(C)CC1)=C/c1ccccc1`, for which the EC50 is > 32 µM (inactive). Then `COc1ccc(-c2csc(NC(=O)CSc3nnc4c(C)cc5ccccc5n34)n2)cc1`, with > 32 µM (inactive). For the compound `CC(Sc1nc2cc(Cl)ccc2s1)C(=O)Nc1cccc(S(=O)(=O)N2CCOCC2)c1` (stereo unspecified), the EC50 was > 32 µM (inactive).

Turning to `COc1ccc2c(c1)cc(C)c1nnc(SCC(=O)N(C)c3nc(-c4ccccc4)cs3)n12`, the EC50 was > 32 µM (inactive). The same measure for `COc1cc2c(cc1NC(=O)CSc1ccccc1)oc1ccccc12`: > 32 µM (inactive); for `CCCN(CCC)Cc1c(C(=O)NN=Cc2c[nH]c3ccccc23)nnn1-c1nonc1N`: > 32 µM (inactive).

As to `O=C(CSc1nc2ccccc2s1)N1c2ccccc2Sc2ccc(Cl)cc21`, the EC50 is > 32 µM (inactive). For `Cc1cccc(N2CCN(C(=O)c3cc(S(=O)(=O)N(C)C)ccc3N3CCCC3)CC2)c1C`, the EC50 is > 32 µM (inactive). For the compound `CN(C)S(=O)(=O)c1ccc(N2CCCC2)c(C(=O)N2CCN(c3ccc([N+](=O)[O-])cc3)CC2)c1`, the EC50 is > 32 µM (inactive). For the compound `COc1ccc2cc(C)c3nnc(SCC(=O)Nc4nc(-c5ccc(F)cc5)cs4)n3c2c1`, the EC50 was > 32 µM (inactive). As to `COc1ccc(S(=O)(=O)N2CCOCC2)cc1NC(=O)c1cc2c(s1)CCCC2`, the EC50 is > 32 µM (inactive). The same measure for `COc1cc2c(cc1NC(=O)C(C)Sc1ccc(NC(C)=O)cc1)oc1ccccc12` (stereo unspecified): > 32 µM (inactive). `C=CCN(CC=C)S(=O)(=O)c1ccc(NC(=S)NC(=O)c2ccc(-c3ccccc3)cc2)cc1`: the EC50 is > 32 µM (inactive).
